Assay results from publication PMC10239344 (ChemMedChem, 2023).
pIC50, pKi: −log10 of the molar value. Where two headings read alike, the source gives them in different places.

Experiments:
[1] = biological target: T1, K. pneumoniae LpxH (KpLpxH) (Klebsiella pneumoniae subsp. pneumoniae, UniProt A6T5R0); settings: cited from earlier work; for Percentage Activity of KpLpxH (vi/v0) / Percentage Inhibition of KpLpxH: 0.1 μM inhibitor, previously reported
T1 sequence (A6T5R0 1-240): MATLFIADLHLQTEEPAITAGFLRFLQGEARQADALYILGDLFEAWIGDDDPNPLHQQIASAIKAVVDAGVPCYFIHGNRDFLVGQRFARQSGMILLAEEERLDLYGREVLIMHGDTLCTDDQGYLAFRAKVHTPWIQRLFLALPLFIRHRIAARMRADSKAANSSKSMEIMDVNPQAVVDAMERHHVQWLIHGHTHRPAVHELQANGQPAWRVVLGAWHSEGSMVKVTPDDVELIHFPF

[2] = biological target: T1, K. pneumoniae LpxH (KpLpxH); test: LpxE-coupled malachite green LpxH activity assay; assay type: biochemical
Method in brief: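 Enzyme/inhibitor and substrate mixes were preincubated 10 min at 37 °C, then combined (final 100 μM UDP-DAGn, 10 ng/mL enzyme). Aliquots were EDTA-quenched, then A. aeolicus LpxE 5 μg/mL was added for 30 min at 37 °C. Formic acid stop; malachite green A620. Triplicates; activity normalized to DMSO control; IC50 fit converted to competitive KI.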

Row | Compound | Percentage Activity of KpLpxH (vi/v0) [1] | Percentage Inhibition of KpLpxH [1] | Percentage Activity of KpLpxH (vi/v0) ([1]; listed as 2 (JH-LPH-33)) | pIC50 ([1]; read-out: IC50 of KpLpxH inhibition, reported value) | pKi ([1]; read-out: KI for KpLpxH, reported value) | Percentage Inhibition of KpLpxH ([2]; 0.1 μM inhibitor) [%] | pKi ([2]; read-out: KI for KpLpxH, from IC50, competitive binding mode, KM 68.1 μM)
1 | CC(=O)N1CCc2cc(S(=O)(=O)N3CCN(c4cccc(C(F)(F)F)c4)CC3)ccc21 [Compound 1] | 78^[16] % | 22^[16] % | – | – | – | – | –
2 | CC(=O)N1CCc2cc(S(=O)(=O)N3CCN(c4cc(Cl)cc(C(F)(F)F)c4)CC3)ccc21 [Compound 2] | 21% | 79^[16] % | 21^[16] % | 7.59 | 8.00 | – | –
3 | O=C(CCCCCNC(=O)Nc1ccc(S(=O)(=O)N2CCN(c3cc(Cl)cc(C(F)(F)F)c3)CC2)cc1)NO [Compound 13] | – | – | – | – | – | 97 | 8.51
